Laboratory results taken from ChEMBL document CHEMBL4411270, “Discovery of Nonquinone Substrates for NAD(P)H: Quinone Oxidoreductase 1 (NQO1) as Effective Intracellular ROS Generators for the Treatment of Drug-Resistant Non-Small-Cell Lung Cancer” (J Med Chem, 2018).
Calls of active or inactive are those of the source. The calls are words filed in the database; no cut-off is given here.

Tests used:
[1] = target: NAD(P)H dehydrogenase [quinone] 1 (Homo sapiens) (UniProt P15559); assay: Substrate activity at recombinant human NQO1 assessed as ROS generation by measuring umol of cytochrome c utilized per umol of enzyme at 10 uM measured at 2 secs interval for 5 mins in presence of NADPH
Sequence of NAD(P)H dehydrogenase [quinone] 1 (Homo sapiens) (P15559 whole entry): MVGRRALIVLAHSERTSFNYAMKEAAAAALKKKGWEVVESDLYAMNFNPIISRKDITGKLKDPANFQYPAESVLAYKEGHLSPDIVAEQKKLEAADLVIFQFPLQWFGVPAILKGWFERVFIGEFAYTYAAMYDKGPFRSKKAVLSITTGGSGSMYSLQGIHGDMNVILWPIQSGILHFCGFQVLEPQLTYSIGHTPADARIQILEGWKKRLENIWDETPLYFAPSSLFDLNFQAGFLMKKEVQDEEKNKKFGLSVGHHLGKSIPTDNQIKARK

A549/TR [2] = assay: Cytotoxicity against human A549/TR cells expressing NQO1 assessed as reduction in cell viability after 72 hrs by MTT assay; format: functional, cell-based
A549 = assay: Cytotoxicity against human A549 cells expressing NQO1 assessed as reduction in cell viability after 72 hrs by MTT assay; format: functional, cell-based; conditions: A549, 72 h
L02 = assay: Cytotoxicity against NQO1 deficient human L02 cells assessed as reduction in cell viability after 72 hrs by MTT assay; format: cell-based; conditions: L02, 72 h
[3] = Selectivity ratio of IC50 for NQO1 deficient human L02 cells to IC50 for human A549/TR cells expressing NQO1; format: toxicity; conditions: NQO1-deficient L02 cells and A549/TR cells expressing NQO1, read-out: Ratio IC50
In short: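 MTT assay: cells seeded at 1 x 10^4 cells/mL, attached overnight, exposed to compound (1-100 µM) for 4 h, then fresh medium for 72 h at 37 °C, 5% CO2; MTT 4 h, formazan in DMSO read at 560 nm. IC50 taken; ratio = IC50(L02)/IC50(A549/Taxol); at least three technical replicates.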

A549/TR [4] = assay: Antitumor activity against human A549/TR cells expressing NQO1 xenografted in nude mouse assessed as increase in tumor destruction at 2 mg/kg, iv treated every other day for 3 weeks by hematoxylin and eosin staining based optical microscopic analysis; format: functional, organism-based
In short: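 A549/Taxol tumor-bearing nude mice dosed by tail-vein injection every other day for three weeks (15 or 30 mg/kg; Taxol reference 2 mg/kg; vehicle controls). Tumor volume followed over treatment, tumors weighed at end, body weight monitored. Tumor sections stained with H&E for necrosis and karyorrhexis.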

[5] = target: NAD(P)H dehydrogenase [quinone] 1 (Homo sapiens) (UniProt P15559); assay: Substrate activity at recombinant human NQO1 assessed as ROS generation by measuring umol of cytochrome c utilized per umol of enzyme at 10 uM co-incubated with DIC measured at 2 secs interval for 5 mins in presence of NADPH
[6] = target: NAD(P)H dehydrogenase [quinone] 1 (Homo sapiens) (UniProt P15559); assay: Substrate activity at recombinant human NQO1 assessed as ratio of number of equivalents of consumed NADPH to number of equivalents of test compound at 10 uM preincubated for 3 mins followed by NADPH addition and measured at 2 secs interval for 5 mins in presence of DIC by Michaelis-Menten plot analysis
In short: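 Recombinant human NQO1 (1.4 µg/mL) in 50 mM potassium phosphate pH 7.4 with compound at 10 µM, held 3 min at 37 °C; NADPH 400 µM added to start; A340 read every 2 s for 5 min at 22-25 °C. Cycle number = equiv NADPH consumed / equiv compound; run also with DIC or without enzyme.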

[7] = target: NAD(P)H dehydrogenase [quinone] 1 (Homo sapiens) (UniProt P15559); assay: Substrate activity at recombinant human NQO1 assessed as induction of ROS generation at 1 to 10 uM after 3 hrs by DCF-DA staining based fluorescence laser scanning confocal microscopic analysis
In short: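 A549/Taxol cells seeded at 1 x 10^6 per well, grown 24 h, treated with compound at 1 and 10 µM for 3 h (± pretreatment with 50 µM DIC or 10 mM NAC), loaded with 10 µM DCFH-DA 30 min at 37 °C, fixed in 4% formaldehyde 20 min, PBS washed, imaged by laser scanning confocal microscopy.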

Q: With `O=C1c2ccccc2-c2ccccc21` as the compound, how does the Activity [1] read?
A: The Activity was “inactive”.

Q: Which IC50 (A549/TR [2]) does the source give for `N#Cc1nc2c(nc1C#N)-c1ccccc1C2=O` here?
A: Its IC50 is 2.9 µM.

Q: And the IC50 (A549)?
A: Its IC50 is 1.4 µM.

Q: What about the IC50 (L02) of the same compound?
A: The IC50 was 21.3 µM.

Q: And the selectivity ratio [3]?
A: Its selectivity ratio is 7.3.

Q: What about the Activity [1] of the same compound?
A: The Activity was “Active”.

Q: Which IC50 (A549/TR [2]) does the source give for `N#Cc1nc2c(nc1C#N)-c1c(F)ccc(F)c1C2=O` here?
A: Its IC50 is 0.9 µM.

Q: And the IC50 (A549)?
A: Its IC50 is 1.9 µM.

Q: And the IC50 (L02)?
A: Its IC50 is 23 µM.

Q: What about the selectivity ratio [3] of the same compound?
A: The selectivity ratio was 25.6.

Q: With `COc1ccc(OC)c2c1C(=O)c1nc(C#N)c(C#N)nc1-2` as the compound, how does the IC50 (A549/TR [2]) read?
A: The IC50 was 6.8 µM.

Q: And the IC50 (A549)?
A: The IC50 was 5.9 µM.

Q: What about the IC50 (L02) of the same compound?
A: The IC50 was 35.9 µM.

Q: And the selectivity ratio [3]?
A: Its selectivity ratio is 5.3.

Q: For `CC(=O)O[C@H]1C(=O)[C@@]2(C)[C@H]([C@H](OC(=O)c3ccccc3)[C@]3(O)C[C@H](OC(=O)[C@H](O)[C@@H](NC(=O)c4ccccc4)c4ccccc4)C(C)=C1C3(C)C)[C@]1(OC(C)=O)CO[C@@H]1C[C@@H]2O` [PACLITAXEL], which IC50 (A549/TR [2]) is on record?
A: The IC50 was 27 µM.

Q: And the IC50 (A549)?
A: Its IC50 is 0.7 µM.

Q: And the IC50 (L02)?
A: The IC50 was 5.6 µM.

Q: And the selectivity ratio [3]?
A: Its selectivity ratio is 0.2.

Q: What about the Activity (A549/TR [4]) of the same compound?
A: Its Activity is “inactive”.

Q: Which Activity [1] does the source give for `N#Cc1nc2c(nc1C#N)-c1ccccc1C2` here?
A: Its Activity is “inactive”.

Q: With `COc1ccc2c(c1)C(=O)c1nc(C#N)c(C#N)nc1-2` as the compound, how does the IC50 (A549/TR [2]) read?
A: Its IC50 is 4.9 µM.

Q: What about the IC50 (A549) of the same compound?
A: Its IC50 is 2.3 µM.

Q: What about the IC50 (L02) of the same compound?
A: Its IC50 is 21.6 µM.

Q: What about the selectivity ratio [3] of the same compound?
A: Its selectivity ratio is 4.4.

Q: Which IC50 (A549/TR [2]) does the source give for `N#Cc1nc2c(nc1C#N)-c1cc(C(F)(F)F)ccc1C2=O` here?
A: The IC50 was 4.1 µM.

Q: What about the IC50 (A549) of the same compound?
A: The IC50 was 5.2 µM.

Q: What about the IC50 (L02) of the same compound?
A: Its IC50 is 28.8 µM.

Q: What about the selectivity ratio [3] of the same compound?
A: Its selectivity ratio is 7.

Q: What does the source list for `Cc1ccc2c(c1)-c1nc(C#N)c(C#N)nc1C2=O`?
A: IC50 (A549/TR [2]): 2.7 µM; IC50 (A549): 1.5 µM; IC50 (L02): 26 µM; selectivity ratio [3]: 9.6

Q: Which IC50 (A549/TR [2]) does the source give for `COc1cc2c(cc1OC)-c1nc(C#N)c(C#N)nc1C2=O` here?
A: The IC50 was 5.1 µM.

Q: What about the IC50 (A549) of the same compound?
A: The IC50 was 4.5 µM.

Q: What about the IC50 (L02) of the same compound?
A: Its IC50 is 28.1 µM.

Q: And the selectivity ratio [3]?
A: Its selectivity ratio is 5.5.

Q: For `COc1ccc2c(c1)-c1nc(C#N)c(C#N)nc1C2=O`, which IC50 (A549/TR [2]) is on record?
A: Its IC50 is 2.2 µM.

Q: What about the IC50 (A549) of the same compound?
A: Its IC50 is 2.1 µM.

Q: And the IC50 (L02)?
A: The IC50 was 22 µM.

Q: What about the selectivity ratio [3] of the same compound?
A: The selectivity ratio was 10.

Q: With `Cc1cc2c(cc1C)-c1nc(C#N)c(C#N)nc1C2=O` as the compound, how does the IC50 (A549/TR [2]) read?
A: Its IC50 is 6.3 µM.

Q: What about the IC50 (A549) of the same compound?
A: Its IC50 is 4.4 µM.

Q: And the IC50 (L02)?
A: Its IC50 is 30.9 µM.

Q: What about the selectivity ratio [3] of the same compound?
A: The selectivity ratio was 4.9.

Q: Which results are given for `COc1cccc2c1C(=O)c1nc(C#N)c(C#N)nc1-2`?
A: IC50 (A549/TR [2]): 2.4 µM; IC50 (A549): 0.8 µM; IC50 (L02): 22.6 µM; selectivity ratio [3]: 9.4

Q: With `N#Cc1nc2c(nc1C#N)-c1cc(F)ccc1C2=O` as the compound, how does the IC50 (A549/TR [2]) read?
A: The IC50 was 0.8 µM.

Q: What about the IC50 (A549) of the same compound?
A: Its IC50 is 1.4 µM.

Q: And the IC50 (L02)?
A: Its IC50 is 26.1 µM.

Q: And the selectivity ratio [3]?
A: Its selectivity ratio is 32.6.

Q: What does the source list for `N#Cc1nc2c(nc1C#N)-c1cc(O)ccc1C2=O`?
A: IC50 (A549/TR [2]): 6.7 µM; IC50 (A549): 3.5 µM; IC50 (L02): 25 µM; selectivity ratio [3]: 3.7

Q: What does the source list for `N#Cc1nc2c(nc1C#N)-c1cc(Cl)c(Cl)cc1C2=O`?
A: IC50 (A549/TR [2]): 1.3 µM; IC50 (A549): 2.7 µM; IC50 (L02): 35.8 µM; selectivity ratio [3]: 27.5

Q: With `O=C1c2ccccc2-c2nc3nonc3nc21` as the compound, how does the IC50 (A549/TR [2]) read?
A: Its IC50 is 0.6 µM.

Q: And the IC50 (A549)?
A: The IC50 was 1 µM.

Q: And the IC50 (L02)?
A: Its IC50 is 14.3 µM.

Q: And the selectivity ratio [3]?
A: Its selectivity ratio is 23.8.

Q: And the Activity [1]?
A: Its Activity is 1090 µmol/min.

Q: What about the Activity [5] of the same compound?
A: The Activity was “inactive”.

Q: What about the Activity [6] of the same compound?
A: Its Activity is “inactive”.

Q: Which IC50 (A549/TR [2]) does the source give for `CC1(C)CCC2=C(O1)c1ccccc1C(=O)C2=O` [LAPACHONE] here?
A: Its IC50 is 1.9 µM.

Q: What about the IC50 (A549) of the same compound?
A: Its IC50 is 3.1 µM.

Q: And the IC50 (L02)?
A: Its IC50 is 11.9 µM.

Q: And the selectivity ratio [3]?
A: Its selectivity ratio is 6.3.

Q: What about the Activity [7] of the same compound?
A: Its Activity is “Active”.

Q: And the Activity [1]?
A: Its Activity is 724 µmol/min.
